Results pooled from the literature.
Each line is one published result; the experiments were not run side by side.
RAF1: RAF proto-oncogene serine/threonine-protein kinase (RAF1, Homo sapiens, UniProt P04049)
RAF1 Y340D/Y341D: RAF proto-oncogene serine/threonine-protein kinase (RAF1, Homo sapiens, UniProt P04049, Y340D/Y341D)

| SMILES | target | effect on | mode | method | tested at | endpoint | result |
| --- | --- | --- | --- | --- | --- | --- | --- |
| Cc1ccc(C(=O)Nc2ccc(CN3CCN(C)CC3)c(C(F)(F)F)c2)cc1C#Cc1cnc2cccnn12 | RAF1 | enzyme activity | inhibitor |  | 23.5 nM | remaining activity | 61% |
| C[C@H](NC(=O)c1cnc2n1[C@](C)(Cc1ccc(C#N)cc1)C(=O)N2c1cc(Cl)c(F)c(Cl)c1)C(=O)NC1(c2ccccn2)CC1 | RAF1 | cell-free assay |  | competition with immobilised ligand | 1 µM | remaining binding | 100% |
| COc1cc(-c2cc(-c3ccc(N4CCNCC4)cc3)cnc2N)cc(OC)c1OC | RAF1 | enzyme activity | inhibitor |  | 1 µM | inhibition | 2% |
| CNCc1ccc(-c2cc(-c3nc(-c4ccc(S(=O)(=O)C(C)C)cc4)cnc3N)on2)cc1 | RAF1 | enzyme activity | inhibitor |  | 2 µM | inhibition | 10% |
| O=C1Nc2ccc(Cl)cc2C1=Cc1cc(Cl)c(O)c(Cl)c1 | RAF1 | cell-free assay |  |  | 0.5 µM | remaining signal | 6.93% |
| c1nc2c(Nc3ccc4c(c3)OCCO4)nc(Nc3ccc4c(c3)OCCO4)nc2[nH]1 | RAF1 | enzyme activity | inhibitor |  | 10 µM | activity vs control | 95% |
| CC(C)(C)c1nc2c(s1)c1nc(N)ncc1c1ccc(NS(=O)(=O)c3c(F)cccc3F)c(F)c12 | RAF1 Y340D/Y341D | enzyme activity | inhibitor | radiometric | 1 µM | remaining activity | 9% |
| CCS(=O)(=O)c1cc2cc(C[C@](O)(CC(C)(C)c3ccc(F)cc3C(N)=O)C(F)(F)F)[nH]c2cn1 | RAF1 | cell-free assay |  | competition with immobilised ligand | 1 µM | remaining binding | 83% |
| Cc1sc(C(=O)NC2COC2)cc1-n1cc(NC(=O)Nc2c(F)cccc2Cl)cn1 | RAF1 | enzyme activity | inhibitor |  | 10 µM | remaining activity | 92.6% |
| O=C(O)c1cc(-c2ccc(C3CCNCC3)cc2)c2ccc(-c3ccc(C(F)(F)F)cc3)cc2c1 | RAF1 | cell-free assay |  | competition with immobilised ligand | 1 µM | remaining binding | 70% |
| CNC(=O)c1cc2c(Oc3ccc(NC(=O)C4(C(=O)Nc5ccc(F)cc5)CC4)cc3)ccnc2cc1OC | RAF1 | enzyme activity | inhibitor | radiometric | 1 µM | inhibition | 83% |
| N#CCCc1ccc2c(c1)-c1[nH]c3ccc([N+](=O)[O-])cc3c1CC(=O)N2 | RAF1 | cell-free assay |  |  | 0.5 µM | remaining signal | 104% |
| O=C(O)[C@@H]1[C@@H](Cn2nnc3ccccc3c2=O)CC[C@H]1C(=O)c1ccc(OCCC2CCOCC2)cc1 | RAF1 | cell-free assay |  | competition with immobilised ligand | 1 µM | remaining binding | 100% |
| CCN(CC)CCNC(=O)c1c(C)[nH]c(/C=C2\C(=O)Nc3ccc(F)cc32)c1C | RAF1 | cell-free assay |  |  | 0.5 µM | remaining signal | 110% |
| O=C(Nc1cnn(-c2csc(C(=O)NC3COC3)c2)c1)Nc1ccccc1Cl | RAF1 | enzyme activity | inhibitor |  | 5 µM | remaining activity | 87% |
| Cc1[nH]c(/C=C2\C(=O)Nc3ccc(F)cc32)c(C)c1C(=O)N[C@H]1CCN(C(=O)N(C)C)C1 | RAF1 | enzyme activity | inhibitor |  | 0.1 µM | remaining activity | 118% |
| C=CC(=O)Nc1cc(Nc2nccc(Nc3cc(Cl)c(F)cc3C(C)(C)O)n2)c(OC)cc1N1CC[C@@H](N(C)C)C1 | RAF1 | enzyme activity | inhibitor |  | 1 µM | inhibition | 10% |
| CCN(CC)CCNC(=O)c1c(C)[nH]c(/C=C2\C(=O)Nc3ccc(F)cc32)c1C | RAF1 | enzyme activity | inhibitor |  | 0.1 µM | remaining activity | 95% |
| CN(C)C1CCN(CC#Cc2nn(C3CCCC3)c3nc(NCc4ccccc4)ncc23)C1 (stereo not drawn) | RAF1 Y340D/Y341D | enzyme activity | inhibitor | FRET | 1 µM | inhibition | -4% |
| O=C(CSc1nc2nccnc2c(=O)n1CCc1ccccc1)Nc1nccs1 | RAF1 Y340D/Y341D | enzyme activity | inhibitor |  | 10 µM | inhibition | 3% |
| CCN(CC)c1ccc(C2=NNC(=O)CC2C)cc1[N+](=O)[O-] (stereo not drawn) | RAF1 | enzyme activity | inhibitor |  | 10 µM | remaining activity | 90% |
| CSc1nc(C)c(-c2ccnc(Nc3ccc(N4CCOCC4)cc3)c2)[nH]1 | RAF1 | enzyme activity | inhibitor |  | 10 µM | inhibition | 64.1% |
| CS(=O)(=O)c1cc(C2(NC(=O)c3cncc4c3cnn4-c3ccc(F)cc3)CC2)ccn1 | RAF1 | cell-free assay |  | competition with immobilised ligand | 1 µM | remaining binding | 100% |
| CCCOc1ccc(OC)c(F)c1C(=O)c1ccc(C(=O)N[C@@H]2CNC[C@H]2NC(=O)c2ccc3[nH]ncc3c2)cc1 | RAF1 | enzyme activity | inhibitor |  | 10 µM | remaining activity | 109% |
| CN(C)C(=O)Cn1cc(-c2nc(C3(c4ccc(-c5cnc(N)nc5)cc4)CC3)no2)cn1 | RAF1 | cell-free assay |  | competition with immobilised ligand | 1 µM | remaining binding | 100% |
| Cc1ccc(C(=O)NCc2ccsc2)cc1C#Cc1cn(C(C)C)c2ncnc(N)c12 | RAF1 | enzyme activity | inhibitor |  | 1 µM | activity vs control | 15% |
| N#Cc1ccc(Nc2ccc3[nH]c(=O)[nH]c3c2)c(Cl)c1 | RAF1 | cell-free assay |  | competition with immobilised ligand | 1 µM | remaining binding | 68% |
| COc1cc2ncnc(Nc3ccc(Oc4ccccc4)c(C)c3C)c2cc1OC | RAF1 Y340D/Y341D | enzyme activity | inhibitor |  | 1 µM | inhibition | -6% |
| c1ccc(N2CCN(Cc3nc4ccccc4[nH]3)CC2)nc1 | RAF1 | binding |  | competition with immobilised ligand | 1 µM | remaining binding | 100% |
| Cc1ccc(Nc2nccc(N(C)c3ccc4c(C)n(C)nc4c3)n2)cc1S(N)(=O)=O | RAF1 | enzyme activity | inhibitor |  | 10 µM | inhibition | 96% |
